Active and inactive are the calls of the source. The calls are words filed in the database; no cut-off is given here.
Key:
Heat shock protein HSP90 [1] = molecular target: T1, Heat shock protein HSP90 (Homo sapiens, UniProt P07900+P08238); assay: Inhibition of HSP90 in human A431 cells assessed as down-regulation of EGFR protein after 24 hrs by immunoblotting; format: cell-based; conditions: a-431
How it was run: (§1)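 Cells seeded at 100,000 cells/mL, treated 24 h later for 24 h at the equitoxic IC80 concentration given per compound and cell line. Whole-cell extracts (40 µg) run on SDS-PAGE and immunoblotted. Actin was the loading control, and tubulin the loading control for EGFR.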

[2] = Binding affinity to HSP90 after 4 hrs by fluorescence polarization assay
NCI-H460 = assay: Antiproliferative activity against human NCI-H460 cells after 72 hrs; format: functional, cell-based; conditions: NCI-H460, 72 h
Heat shock protein HSP90 [3] = molecular target: T1, Heat shock protein HSP90; assay: Inhibition of HSP90 in human IGROV1 cells assessed as down-regulation of Akt protein at IC80 concentration after 24 hrs by immunoblotting; format: cell-based; conditions: IGROV-1; how it was run: as §1
Heat shock protein HSP90 [4] = molecular target: T1, Heat shock protein HSP90; assay: Inhibition of HSP90 in human JR8 cells assessed as down-regulation of EGFR protein at IC80 concentration after 24 hrs by immunoblotting; format: cell-based; how it was run: as §1
Heat shock protein HSP90 [5] = molecular target: T1, Heat shock protein HSP90; assay: Inhibition of HSP90 in human JR8 cells assessed as down-regulation of Cdk4 protein at IC80 concentration after 24 hrs by immunoblotting; format: cell-based; how it was run: as §1
IGROV-1 [6] = assay: Antiproliferative activity against human IGROV1 cells after 72 hrs; format: functional, cell-based; conditions: IGROV-1, 72 h
Heat shock protein HSP90 [7] = molecular target: T1, Heat shock protein HSP90; assay: Inhibition of HSP90 in human A431 cells assessed as down-regulation of survivin protein after 24 hrs by immunoblotting; format: cell-based; conditions: a-431; how it was run: as §1
Heat shock protein HSP90 [8] = molecular target: T1, Heat shock protein HSP90; assay: Inhibition of HSP90 in human JR8 cells assessed as down-regulation of survivin protein at IC80 concentration after 24 hrs by immunoblotting; format: cell-based; how it was run: as §1
[9] = Antiproliferative activity against human JR8 cells after 72 hrs; format: functional, cell-based; conditions: JR8, 72 h
Heat shock protein HSP90 [10] = molecular target: T1, Heat shock protein HSP90; assay: Inhibition of HSP90 in human A431 cells assessed as down-regulation of EGFR protein at IC80 concentration after 24 hrs by immunoblotting; format: cell-based; conditions: A-431; how it was run: as §1
[11] = Inhibition of yeast full-length recombinant HSP90 ATPase activity expressed in Escherichia coli strain BL21(DE3) assessed as inorganic phosphate release after 3 hrs; set-up: species or system Saccharomyces cerevisiae
Heat shock protein HSP90 [12] = molecular target: T1, Heat shock protein HSP90; assay: Inhibition of HSP90 in human A431 cells assessed as reduction of Raf-1/Hsp90 precipitation at IC80 concentration after 4 hrs by co-immunoprecipitation analysis; format: cell-based; conditions: A-431
Heat shock protein HSP90 [13] = molecular target: T1, Heat shock protein HSP90; assay: Inhibition of HSP90 in human JR8 cells assessed as down-regulation of Raf-1 protein at IC80 concentration after 24 hrs by immunoblotting; format: cell-based; how it was run: as §1
Heat shock protein HSP90 [14] = molecular target: T1, Heat shock protein HSP90; assay: Inhibition of HSP90 in human A431 cells assessed as down-regulation of Cdk4 protein after 24 hrs by immunoblotting; format: cell-based; conditions: a-431; how it was run: as §1
Heat shock protein HSP90 [15] = molecular target: T1, Heat shock protein HSP90; assay: Inhibition of HSP90 in human JR8 cells assessed as down-regulation of Akt protein at IC80 concentration after 24 hrs by immunoblotting; format: cell-based; how it was run: as §1
[16] = Antiproliferative activity against human STO cells after 72 hrs; format: functional, cell-based
How it was run: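 Cells seeded 24 h before, then exposed to compound for 72 h (about three doublings in controls), in medium with 10% heat-inactivated FBS at 37 °C. Compound dissolved fresh in DMSO and diluted in medium. Adherent cells trypsinized and counted electronically. IC50 is the concentration giving 50% growth inhibition, read from dose–response curves.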

Heat shock protein HSP90 [17] = molecular target: T1, Heat shock protein HSP90; assay: Inhibition of HSP90 in human IGROV1 cells assessed as down-regulation of Raf-1 protein at IC80 concentration after 24 hrs by immunoblotting; format: cell-based; conditions: IGROV-1; how it was run: as §1
Heat shock protein HSP90 [18] = molecular target: T1, Heat shock protein HSP90; assay: Inhibition of HSP90 in human A431 cells assessed as down-regulation of Akt protein after 24 hrs by immunoblotting; format: cell-based; conditions: a-431; how it was run: as §1
A-431 = assay: Antiproliferative activity against human A431 cells after 72 hrs; format: functional, cell-based; conditions: A-431, 72 h
Heat shock protein HSP90 [19] = molecular target: T1, Heat shock protein HSP90; assay: Inhibition of HSP90 in human A431 cells assessed as down-regulation of survivin protein at IC80 concentration after 24 hrs by immunoblotting; format: cell-based; conditions: A-431; how it was run: as §1
IGROV-1 [20] = assay: Induction of apoptosis in human IGROV1 cells assessed as PARP1 cleavage at 11 uM after 48 hrs by Western blotting; format: functional, cell-based
How it was run: (§2)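 IGROV-1 cells treated with 11 µM compound for 24 or 48 h. Cells rinsed with ice-cold PBS containing 0.1 mM orthovanadate and lysed in hot sample buffer. 40 µg of total extract run on SDS-PAGE and blotted onto nitrocellulose. Probed for cleaved caspase-3 and PARP-1.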

Heat shock protein HSP90 [21] = molecular target: T1, Heat shock protein HSP90; assay: Inhibition of HSP90 in human A431 cells assessed as reduction of Hsp70/Hsp90 precipitation at IC80 concentration after 4 hrs by co-immunoprecipitation analysis; format: cell-based; conditions: A-431
Heat shock protein HSP90 [22] = molecular target: T1, Heat shock protein HSP90; assay: Inhibition of HSP90 in human A431 cells assessed as down-regulation of Cdk4 protein at IC80 concentration after 24 hrs by immunoblotting; format: cell-based; conditions: A-431; how it was run: as §1
Heat shock protein HSP90 [23] = molecular target: T1, Heat shock protein HSP90; assay: Inhibition of HSP90 in human A431 cells expressing p53 mutant assessed as down-regulation of p53 protein at IC80 concentration after 24 hrs by immunoblotting; format: cell-based; conditions: A-431; how it was run: as §1
Heat shock protein HSP90 [24] = molecular target: T1, Heat shock protein HSP90; assay: Inhibition of HSP90 in human A431 cells assessed as down-regulation of Akt protein at IC80 concentration after 24 hrs by immunoblotting; format: cell-based; conditions: A-431; how it was run: as §1
Heat shock protein HSP90 [25] = molecular target: T1, Heat shock protein HSP90; assay: Inhibition of HSP90 in human A431 cells assessed as reduction of Hsp70/Hsp90 precipitation at 11 uM after 4 hrs by co-immunoprecipitation analysis; conditions: A-431
Heat shock protein HSP90 [26] = molecular target: T1, Heat shock protein HSP90; assay: Inhibition of HSP90 in human A431 cells assessed as down-regulation of Raf-1 protein at IC80 concentration after 24 hrs by immunoblotting; format: cell-based; conditions: A-431; how it was run: as §1
Heat shock protein HSP90 [27] = molecular target: T1, Heat shock protein HSP90; assay: Inhibition of HSP90 in human A431 cells assessed as up-regulation of HSP70 protein at IC80 concentration after 24 hrs by immunoblotting; format: cell-based; conditions: A-431; how it was run: as §1
IGROV-1 [28] = assay: Induction of apoptosis in human IGROV1 cells assessed as activation of caspase 3 at 11 uM after 48 hrs by Western blotting; format: functional, cell-based; how it was run: as §2
Heat shock protein HSP90 [29] = molecular target: T1, Heat shock protein HSP90; assay: Inhibition of HSP90 in human A431 cells assessed as reduction of Raf-1/Hsp90 precipitation at 11 uM after 4 hrs by co-immunoprecipitation analysis; conditions: A-431
Heat shock protein HSP90 [30] = molecular target: T1, Heat shock protein HSP90; assay: Inhibition of HSP90 in human IGROV1 cells assessed as down-regulation of survivin protein at IC80 concentration after 24 hrs by immunoblotting; format: cell-based; conditions: IGROV-1; how it was run: as §1
Heat shock protein HSP90 [31] = molecular target: T1, Heat shock protein HSP90; assay: Inhibition of HSP90 in human IGROV1 cells assessed as down-regulation of Cdk4 protein at IC80 concentration after 24 hrs by immunoblotting; format: cell-based; conditions: IGROV-1; how it was run: as §1
[32] = Binding affinity to HSP90 by surface plasmon resonance analysis
IGROV-1 [33] = assay: Antitumor activity against human IGROV1 cells xenografted in athymic Swiss nude mouse assessed as increase of mouse survival at 25 mg/kg, ip administered qd for 4 days/week for 2 weeks; format: functional, organism-based; set-up: dose 25 mg/kg
How it was run: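 Female athymic Swiss nude mice, 8–10 weeks old. IGROV-1 ovarian carcinoma was serially passaged ip as ascites, and 2.5 × 10^6 cells in 0.2 mL saline were injected ip. Dosing ip at 25 mg/kg daily, 4 days/week for 2 weeks, began the day after implant. End point was median survival time, reported as T/C% (treated/control MST × 100).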

Structure (SMILES) | EC50 (Heat shock protein HSP90 [1]) [µM] | IC50 [2] [µM] | IC50 (NCI-H460) [µM] | inhibition (Heat shock protein HSP90 [3]) | inhibition (Heat shock protein HSP90 [4]) | inhibition (Heat shock protein HSP90 [5]) | IC50 (IGROV-1 [6]) [µM] | EC50 (Heat shock protein HSP90 [7]) [µM] | inhibition (Heat shock protein HSP90 [8]) | IC50 [9] [µM] | inhibition (Heat shock protein HSP90 [10]) | IC50 [11] [µM] | inhibition (Heat shock protein HSP90 [12]) | Raf-1 protein down-regulation (Heat shock protein HSP90 [13]) | EC50 (Heat shock protein HSP90 [14]) [µM] | inhibition (Heat shock protein HSP90 [15]) | inhibition (Heat shock protein HSP90 [17]) | EC50 (Heat shock protein HSP90 [18]) [µM] | IC50 (A-431) [µM] | IC80 (A-431) [µM] | further results
CCC(C)/C=C/C=C/C=C/C(=O)/C=C(\O)C1=C2C=C(CC(O)CO)/C(=C/NCc3ccccc3)C(=O)[C@]2(C)OC1=O (some centres undefined) | 3.57 | 27.7 | 4.3 | Active | Active | Active | 0.2 | 2.32 | Active | 4.8 | Active | 5.75 | Active | Active | 4.93 | Active | Active | 8.93 | 0.3 | 2.7 | IC80 (IGROV-1 [6]): 2.3 µM; IC80 [9]: 10.7 µM; IC50 [16]: 3.57 µM; IC80 [16]: 11.6 µM
CCC(C)/C=C/C=C/C=C/C(=O)/C=C(\O)C1=C2C=C3CC(CO)OC=C3C(=O)[C@]2(C)OC1=O (some centres undefined) [BULGARIALACTONE B] | 11 | 61.7 | 50 | Active | Active | Active | 4.65 | 11 | Active | 6.42 | Active | 9.87 | Active | Active | 8.49 | Active | Active | 16.8 | 5.53 | 11 | inhibition (Heat shock protein HSP90 [19]): Active; inhibition (IGROV-1 [20]): Active; inhibition (Heat shock protein HSP90 [21]): Active; inhibition (Heat shock protein HSP90 [22]): Active; inhibition (Heat shock protein HSP90 [23]): Active; inhibition (Heat shock protein HSP90 [24]): Active; inhibition (Heat shock protein HSP90 [25]): Active; inhibition (Heat shock protein HSP90 [26]): Active; inhibition (Heat shock protein HSP90 [27]): inactive; inhibition (IGROV-1 [28]): Active; inhibition (Heat shock protein HSP90 [29]): Active; inhibition (Heat shock protein HSP90 [30]): Active; inhibition (Heat shock protein HSP90 [31]): Active; Kd [32]: 0.0013 µM; Activity (IGROV-1 [33]): Active
